Compound activity from PubChem BioAssay.
Hits are enriched below; roughly 2.5% of the tested compounds scored in any of these assays.
PMI act: phosphomannose isomerase (human) activation | P34949 | activation factor at 20 µM | purified human PMI, coupled resazurin fluorescence, 20 min; hits give high values; 1 = vehicle control, 0 substrate-free wells | 0.005% of 190,000 active;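 active = activation factor of 2 or more at 20 µM, relative to plate controls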
Diaph act CS: counter-screen for diaphorase-based assays: diaphorase activators and chemical reducers. activation factor at 20 µM. 0.005% of 190,000 active. Diaphorase/resazurin coupled assay, resorufin fluorescence, 16 min; hits give high values; 1 = vehicle wells, 0 = NADH-free wells;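 active = diaphorase activity raised at least twofold by the compound at 20 µM; inactive = activation factor below 2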
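Material: Clostridium kluyveri diaphorase, purified enzyme; Quantity: enzyme 0.07 U/mL final; Medium: HEPES pH 7.4 buffer with MgCl2 and Tween 20; Dosing: single compound dose of 20 µM, 1% DMSO final; Schedule: 16 min reaction at room temperature; Measured by: red resorufin fluorescence at 544/590 nm excitation/emission.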
FLuc act counter: firefly luciferase counter-screen for stimulation assays; ATPlite luciferase biochemical, luminescence, 10 min; 0 = ATP-free wells, 1 = DMSO control; activation factor at 10 µM; 200,000 tested, under 10 active;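 active = luciferase activation factor, scaled between plate controls, of at least 2 with compound at 10 µM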
Target sequence (P08659 whole entry, looked up): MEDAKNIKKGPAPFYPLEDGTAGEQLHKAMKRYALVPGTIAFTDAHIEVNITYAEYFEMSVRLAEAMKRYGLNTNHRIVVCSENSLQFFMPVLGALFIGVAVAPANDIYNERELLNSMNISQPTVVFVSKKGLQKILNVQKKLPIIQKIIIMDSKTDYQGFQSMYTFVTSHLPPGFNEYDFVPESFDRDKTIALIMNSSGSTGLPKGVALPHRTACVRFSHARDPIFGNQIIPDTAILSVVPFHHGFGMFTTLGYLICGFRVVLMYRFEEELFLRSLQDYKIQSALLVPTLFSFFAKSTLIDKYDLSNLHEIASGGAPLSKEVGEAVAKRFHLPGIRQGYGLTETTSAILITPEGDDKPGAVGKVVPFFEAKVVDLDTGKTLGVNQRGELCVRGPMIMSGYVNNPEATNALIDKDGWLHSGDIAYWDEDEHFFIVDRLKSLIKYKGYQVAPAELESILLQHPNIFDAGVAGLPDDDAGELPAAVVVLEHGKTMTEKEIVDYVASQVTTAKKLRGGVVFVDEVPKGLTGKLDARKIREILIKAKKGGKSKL
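Assay system: Luciferase/luciferin detection reagent, cell-free biochemical luciferase assay / Read-out: luciferase activation / Benchmarks: No-ATP low control, compound-free enzyme-plus-ATP high control / Medium: PBS buffer for ATP / Detection: luminescence measurement of luciferase light output / Schedule: 10 min at ambient temperature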
Diaph inh CS: counter-screen for diaphorase-based assays: diaphorase inhibitors and chemical oxidizers. diaphorase resazurin-to-resorufin fluorescence, NADH, 16 min; bacterial (C. kluyveri) enzyme, not human. 0.69% of 190,000 active. inhibition, % at 20 µM;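 active = primary screen inhibition at 20 µM above a set limit, cut at about 50% in these data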;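 also: plate controls were DMSO with full reaction for no effect and wells lacking NADH for full effect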
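Test system: diaphorase enzyme from Clostridium kluyveri; amount: diaphorase at 0.14 U/mL in enzyme working solution; detection: fluorescence of resorufin formed from resazurin, Ex 544/Em 590 nm; times: reaction incubation of 16 min at room temperature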
PMI act hi M6P: PMI (human) activation, high substrate; coupled PMI enzyme assay, resazurin fluorescence, 20 min; hits give high values; 1 = untreated enzyme, 0 = substrate-free blank; AID 1216; activation factor at 20 µM; P34949; 0.34% of 190,000 active;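 active = activation factor of 2 or more at 20 µM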
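Test system – human PMI in coupled enzyme assay · Timing – 20 min incubation at room temperature · Detection – Diaphorase-driven resazurin-to-resorufin fluorescence, excitation 544, emission 590 nm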
FLuc inh counter: inhibits firefly luciferase, flagging false hits in luciferase inhibition screens | P08659 | ATPLite firefly luciferase biochemical luminescence, 10 min | 1.5% of 200,000 active | inhibition, % at 10 µM;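 active = inhibition above about 50% when tested at 10 µM, limit read from the data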
The depositor's hits bear a star; . = no result shown.

SMILES	PMI act	Diaph act CS	FLuc act counter	Diaph inh CS	PMI act hi M6P	FLuc inh counter
CC(C)C(=O)c1cn(CC(=O)N2CCCc3ccccc32)c2ccccc12	1	0.8	1.1	18	1	-11
Cn1c(=O)c(=O)n(C)c2cc(S(=O)(=O)N3CCN(c4cccc(C(F)(F)F)c4)CC3)ccc21	1	1	1.1	2	1	-10
CCCCSc1nc(C)[nH]c1[N+](=O)[O-]	1.7	0.8	1	15	2*	-4
O=C1CCCc2c1sc1nc3n(c(=O)c21)CCCCC3	1	0.9	1	6	1.1	-2
CCOC(=O)c1cnc2c(N=Nc3cccc(Cl)c3)c(N)nn2c1N	1	1	0.9	1	1	7
CC1=CC(C)(C)Nc2ccc(OC(=O)CN3C(=O)c4cccc5cccc(c45)C3=O)cc21	0.5	0.4	1.1	58*	0.4	-8
COc1ccc(N2C(=O)C(Cl)=C(Oc3cccc(OC)c3)C2=O)cc1	0.9	0.8	1	18	0.9	-2
Cc1cc(C(=O)Nc2ccc3c(c2)OCCO3)c(C)o1	0.9	0.9	0.5	13	0.9	54*
CSc1cccc(NC(=O)/C=C/c2ccc(Cl)cc2)c1	0.9	0.8	0.7	16	0.9	27
O=C(NNC(=S)NC(=O)c1cccs1)c1cccnc1	1	0.4	1.1	57*	1	-7
Cc1ccccc1-c1nc(Cc2ccccc2)no1	0.9	0.9	1	6	0.9	3
Cc1ccc(-c2nc3ccccc3[nH]2)s1	1.2	0.9	0.4	7	1.6	61*
CCOC(CNC(=O)Cn1nc(C)c2ccccc21)OCC	1.1	1.1	1	-12	1.1	0
Cc1ccc(/C=C/C(=O)N2CCc3ccccc3C2)cc1	0.9	0.8	0.5	19	0.9	51*
CN(C)C(=O)COc1ccc2cc(-c3ccccc3)c(=O)oc2c1	1	0.9	0.8	6	1	22
CCC(O)CNC(=O)CCc1nnc(C2(c3ccc(Cl)cc3)CCC2)o1 (configuration not stated)	1	0.9	1.1	14	1	-5
Cc1cc2nc(-c3ccc(SCC(=O)NC(C)C)nc3)[nH]c2cc1C	0.9	0.9	0.5	7	0.8	51*
CN(c1cccc(NC(=O)c2ccc(N(C)S(=O)(=O)c3ccccc3)cc2)c1)S(C)(=O)=O	0.9	0.8	1.1	21	0.9	-6
CC(=Nc1ccccc1)c1sc2ccccc2c1O	0.8	0.8	0.4	19	0.8	61*
CNc1ccc(Br)cc(C(=O)/C=C/c2cccc(OC)c2OC)c1=O	1	0.4	1	59*	1	5
Cc1ccc(/C(N)=N/OC(=O)Oc2ccccc2)cc1	1	0.9	1	7	1	-3
Cc1cccc2sc(NS(C)(=O)=O)nc12	0.9	0.9	1	5	0.9	0
Cc1ccc(N2CS(=O)(=O)/C(=C/N(C)C)C2=O)cc1	1.2	1	0.4	3	1.2	57*
COc1ccc(C(=O)N=c2nc3ccccn3s2)cc1	1	0.9	0	11	1	97*
C(=N\N=C\c1cccs1)/c1cccs1	1	1	0.2	0	1	83*
SMILES	PMI act	Diaph act CS	FLuc act counter	Diaph inh CS	PMI act hi M6P	FLuc inh counter
O=C(Nc1ccc2c(c1)OCO2)N1CCN(Cc2ccco2)CC1	0.9	0.9	0.1	9	0.7	92*
O=C(Nc1sc2c(c1C(=O)O)CCCC2)c1cccs1	1.1	0.7	0.6	29	0.9	38
O=C(CCN1CCN(c2ccccc2)CC1)N/N=C/c1ccc(O)c(O)c1O	0.4	0.4	0.9	64*	0.4	6
COC(=O)c1ccc(-c2nc3cc(N)ccc3o2)cc1	1	0.9	0.2	9	0.7	83*
Clc1ccc(-n2nnnc2-c2ccccc2)cc1Cl	1	0.8	1.1	18	0.9	-6
c1ccc2sc(Sc3ncnc4sccc34)nc2c1	0.9	0.8	0.4	19	0.9	64*
CCOC(=O)c1sc(=NC(=O)c2ccccc2)n(C)c1C	1	0.9	0.3	7	1	68*
Cc1cc(N/C=C/C(=O)c2cccs2)ccc1F	1	0.7	0.2	28	0.8	80*
O=C(c1ccc(F)cc1)c1cnc(Nc2ccccc2)s1	1.1	1	0.4	-3	1.1	62*
CCc1ccc(NC(=O)c2cc(C)on2)cc1	0.9	0.9	0.4	9	1	61*
Cc1ccc(-c2nc(N/N=C/c3cccc([N+](=O)[O-])c3)c3ccccc3n2)cc1	1	0.9	0.2	15	1.1	82*
CCCCn1c(Cc2ccccc2)nnc1SCC(=O)Nc1cc(C)on1	0.5	0.4	1.1	59*	0.4	-6
O=c1[nH]c2ccccc2nc1Cc1ccccc1	1.2	1	1	-2	1	0
Clc1ccc(C2=NNC(=NCC3CCCO3)SC2)cc1 (configuration not stated)	0.7	0.9	0.7	12	0.9	32
C#CCOCCOCCOCCNc1nc(N2CCN(C(=O)C(Cc3cc4ccccc4[nH]3)n3cc(C(N)Cc4ccc(O)cc4)nn3)CC2)nc(N2CCN(C(=O)C(Cc3cc4ccccc4[nH]3)n3cc(C(N)Cc4ccc(O)cc4)nn3)CC2)n1 (configuration not stated)	1.2	2*	1.1	-103	1.3	-12
Cc1ccc(N2C(=O)c3ccccc3C2O)nc1 (configuration not stated)	0.9	0.9	0.2	14	0.9	80*
CCOC(=O)C(=O)N(Nc1ccccc1C)c1ccccc1C	.	.	1	.	.	-5
Cc1ccc(NC(=O)n2ccc(-c3ccc(-n4ccnc4)cc3)n2)cc1	1.1	1	0.7	-4	1	27
c1ccc(-c2nc3ccccc3[nH]2)nc1	0.9	0.9	0.5	12	0.8	46
O=C(O)c1cccc(N/N=C/c2ccc(F)c(F)c2)c1	1.7	1	0.9	5	2.3*	12
